From BindingDB's records for doi:10.1021/jm0101702 (Abbott Laboratories, 2001)
pIC50: −log10 of the molar value.

target: T1, Vascular cell adhesion protein 1 (Homo sapiens, UniProt P19320); test: In vitro inhibitory potency compared to TNF-alpha induced VCAM-1 in human endothelial cells (ELISA assay)
T1 sequence (P19320 whole entry): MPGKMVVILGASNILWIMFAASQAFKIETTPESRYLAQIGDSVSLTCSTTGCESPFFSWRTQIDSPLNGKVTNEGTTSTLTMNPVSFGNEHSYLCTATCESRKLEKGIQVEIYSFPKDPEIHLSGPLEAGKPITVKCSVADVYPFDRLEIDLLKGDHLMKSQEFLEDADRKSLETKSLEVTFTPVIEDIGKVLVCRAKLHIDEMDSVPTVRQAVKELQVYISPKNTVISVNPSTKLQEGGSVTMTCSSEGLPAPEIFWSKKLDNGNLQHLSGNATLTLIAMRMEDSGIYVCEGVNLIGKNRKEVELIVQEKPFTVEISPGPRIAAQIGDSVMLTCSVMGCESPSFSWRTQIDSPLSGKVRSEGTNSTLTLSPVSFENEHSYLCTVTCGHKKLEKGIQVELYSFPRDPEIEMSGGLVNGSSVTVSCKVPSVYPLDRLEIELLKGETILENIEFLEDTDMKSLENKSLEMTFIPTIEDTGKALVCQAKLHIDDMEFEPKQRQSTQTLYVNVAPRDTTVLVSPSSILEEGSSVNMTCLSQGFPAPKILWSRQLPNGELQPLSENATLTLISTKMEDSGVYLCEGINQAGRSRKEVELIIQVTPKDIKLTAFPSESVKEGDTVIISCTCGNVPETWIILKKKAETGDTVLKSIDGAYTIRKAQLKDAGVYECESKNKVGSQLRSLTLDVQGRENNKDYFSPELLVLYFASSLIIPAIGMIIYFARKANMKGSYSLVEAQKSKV
Method in brief: (§1)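 Whole-cell ELISA on primary HUVECs plated at 5 × 10^4 cells/mL in EBM/2% FBS with growth supplements. Compound preincubated 24 h at 37 °C, then inducer added (TNFα at 5 ng/mL final, or IL-1β or PMA in its place) for 6 h at 37 °C. Mouse monoclonal anti-E-selectin, anti-ICAM-1 or anti-VCAM-1 was applied overnight at 4 °C, then HRP anti-mouse IgG. Detection with OPD, A490. Triplicate assays.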

| pIC50 | Structure (SMILES) |
| --- | --- |
| 8.10 | NC(=O)c1cc2c(Oc3ccc(Br)cc3)cncc2s1 [4-(4-Bromo-phenoxy)-thieno[2,3-c]pyridine-2-carboxylic acid amide] |

target: T1, Vascular cell adhesion protein 1; test: In vitro inhibitory potency compared to PMA induced VCAM-1 in human endothelial cells (ELISA assay); method in brief: as §1

| pIC50 | Structure (SMILES) |
| --- | --- |
| 7.70 | NC(=O)c1cc2c(Oc3ccc(Br)cc3)cncc2s1 [4-(4-Bromo-phenoxy)-thieno[2,3-c]pyridine-2-carboxylic acid amide] |

target: not listed separately; test: Inhibition of VCAM-1 in human endothelial cells

| pIC50 | Structure (SMILES) |
| --- | --- |
| < 6.00 | CCOC(=O)c1cccc(Oc2cncc3sc(C(N)=O)cc23)c1 [3-(2-Carbamoyl-thieno[2,3-c]pyridin-4-yloxy)-benzoic acid ethyl ester] |
| 6.48 | NC(=O)c1cc2c(Oc3ccc(Cl)cc3Br)cncc2s1 [4-(2-Bromo-4-chloro-phenoxy)-thieno[2,3-c]pyridine-2-carboxylic acid amide] |
| < 6.00 | CCOC(=O)c1ccc(Oc2cncc3sc(C(N)=O)cc23)cc1 [4-(2-Carbamoyl-thieno[2,3-c]pyridin-4-yloxy)-benzoic acid ethyl ester] |
| < 6.00 | NC(=O)c1cc2c(Oc3cccc(Br)c3)cncc2s1 [4-(3-Bromo-phenoxy)-thieno[2,3-c]pyridine-2-carboxylic acid amide] |
| < 6.00 | NC(=O)c1cc2c(Oc3cccc(C(F)(F)F)c3)cncc2s1 [4-(3-Trifluoromethyl-phenoxy)-thieno[2,3-c]pyridine-2-carboxylic acid amide] |
| 7.19 | NC(=O)c1cc2c(Oc3ccc(N)cc3)cncc2s1 [4-(4-Amino-phenoxy)-thieno[2,3-c]pyridine-2-carboxylic acid amide] |
| 7.32 | NC(=O)c1cc2c(Oc3ccc(Br)cc3)cncc2s1 [4-(4-Bromo-phenoxy)-thieno[2,3-c]pyridine-2-carboxylic acid amide] |
| < 6.00 | Cc1cc(Cl)ccc1Oc1cncc2sc(C(N)=O)cc12 [4-(4-Chloro-2-methyl-phenoxy)-thieno[2,3-c]pyridine-2-carboxylic acid amide] |
| < 6.00 | NC(=O)c1cc2c(Oc3ccc(Cl)c(F)c3)cncc2s1 [4-(4-Chloro-3-fluoro-phenoxy)-thieno[2,3-c]pyridine-2-carboxylic acid amide] |
| 7.72 | CNC(=O)c1cc2c(Oc3ccc(-n4ccnc4)cc3)cncc2s1 [4-(4-Imidazol-1-yl-phenoxy)-thieno[2,3-c]pyridine-2-carboxylic acid methylamide] |
| < 8.00 | NC(=O)c1cc2c(Oc3ccc(I)cc3)cncc2s1 [4-(4-Iodo-phenoxy)-thieno[2,3-c]pyridine-2-carboxylic acid amide] |
| < 7.00 | CC(C)c1ccc(Oc2cncc3sc(C(N)=O)cc23)cc1 [4-(4-Isopropyl-phenoxy)-thieno[2,3-c]pyridine-2-carboxylic acid amide] |
| 7.64 | COCc1ccc(Oc2cncc3sc(C(N)=O)cc23)cc1 [4-(4-Methoxymethyl-phenoxy)-thieno[2,3-c]pyridine-2-carboxylic acid amide] |
| < 7.62 | CNC(=O)c1cc2c(Oc3ccc(COC)cc3)cncc2s1 [4-(4-Methoxymethyl-phenoxy)-thieno[2,3-c]pyridine-2-carboxylic acid methylamide] |
| < 6.00 | CNC(=O)c1cc2c(Oc3ccc(N4CCOCC4)cc3)cncc2s1 [4-(4-Morpholin-4-yl-phenoxy)-thieno[2,3-c]pyridine-2-carboxylic acid methylamide] |
| 6.62 | CNC(=O)c1cc2c(Oc3ccc(-n4cncn4)cc3)cncc2s1 [4-(4-[1,2,4]Triazol-1-yl-phenoxy)-thieno[2,3-c]pyridine-2-carboxylic acid methylamide] |
| < 6.00 | CNC(=O)c1cc2c(Oc3ccc(C=CC(=O)NCCc4cnc[nH]4)cc3)cncc2s1 [4-(4-{2-[2-(1H-Imidazol-4-yl)-ethylcarbamoyl]-vinyl}-phenoxy)-thieno[2,3-c]pyridine-2-carboxylic acid methylamide] |
| 6.77 | CCOCCOCCOCC(F)(F)c1ccc(Oc2cncc3sc(C(=O)NC)cc23)cc1 [4-(4-{2-[2-(2-Ethoxy-ethoxy)-ethoxy]-1,1-difluoro-ethyl}-phenoxy)-thieno[2,3-c]pyridine-2-carboxylic acid methylamide] |
| 7.10 | CNC(=O)c1cc2c(Oc3ccc(-c4ccccc4)cc3)cncc2s1 [4-(Biphenyl-4-yloxy)-thieno[2,3-c]pyridine-2-carboxylic acid methylamide] |

| pIC50 | Structure (SMILES) |
| --- | --- |
| 6.03 | NC(=O)c1cc2c(Oc3ccc(C(O)CO)cc3)cncc2s1 (stereo unspecified) [4-[4-(1,2-Dihydroxy-ethyl)-phenoxy]-thieno[2,3-c]pyridine-2-carboxylic acid amide] |
| < 6.00 | NC(=O)c1cc2c(Oc3ccc(C(=O)N(C(=O)NC4CCCCC4)C4CCCCC4)cc3)cncc2s1 [4-[4-(1,3-Dicyclohexyl-ureidocarbonyl)-phenoxy]-thieno[2,3-c]pyridine-2-carboxylic acid amide] |
| < 6.00 | CNC(=O)c1cc2c(Oc3ccc(-c4nnn[nH]4)cc3)cncc2s1 [4-[4-(1H-Tetrazol-5-yl)-phenoxy]-thieno[2,3-c]pyridine-2-carboxylic acid methylamide] |
| < 6.00 | COCCOCc1ccc(Oc2cncc3sc(C(N)=O)cc23)cc1 [4-[4-(2-Methoxy-ethoxymethyl)-phenoxy]-thieno[2,3-c]pyridine-2-carboxylic acid amide] |
| < 6.00 | CNC(=O)c1cc2c(Oc3ccc(COCCOC)cc3)cncc2s1 [4-[4-(2-Methoxy-ethoxymethyl)-phenoxy]-thieno[2,3-c]pyridine-2-carboxylic acid methylamide] |
| < 6.00 | NC(=O)c1cc2c(Oc3ccc(C(=O)NCCN4CCOCC4)cc3)cncc2s1 [4-[4-(2-Morpholin-4-yl-ethylcarbamoyl)-phenoxy]-thieno[2,3-c]pyridine-2-carboxylic acid amide] |
| < 6.00 | CNC(=O)c1cc2c(Oc3ccc(C(=O)NCCN4CCOCC4)cc3)cncc2s1 [4-[4-(2-Morpholin-4-yl-ethylcarbamoyl)-phenoxy]-thieno[2,3-c]pyridine-2-carboxylic acid methylamide] |
| < 6.00 | NC(=O)c1cc2c(Oc3ccc(/C=C/C(=O)NCCN(CCO)CCO)cc3)cncc2s1 [4-[4-(2-{2-[Bis-(2-hydroxy-ethyl)-amino]-ethylcarbamoyl}-vinyl)-phenoxy]-thieno[2,3-c]pyridine-2-carboxylic acid amide] |
| < 6.00 | CNC(=O)c1cc2c(Oc3ccc(/C=C/C(=O)NCCN(CCO)CCO)cc3)cncc2s1 [4-[4-(2-{2-[Bis-(2-hydroxy-ethyl)-amino]-ethylcarbamoyl}-vinyl)-phenoxy]-thieno[2,3-c]pyridine-2-carboxylic acid methylamide] |
| < 6.74 | CNC(=O)c1cc2c(Oc3ccc(-c4cncn4C)cc3)cncc2s1 [4-[4-(3-Methyl-3H-imidazol-4-yl)-phenoxy]-thieno[2,3-c]pyridine-2-carboxylic acid methylamide] |
| < 6.00 | CNC(=O)c1cc2c(Oc3ccc(-c4noc(C(F)(F)F)n4)cc3)cncc2s1 [4-[4-(5-Trifluoromethyl-[1,2,4]oxadiazol-3-yl)-phenoxy]-thieno[2,3-c]pyridine-2-carboxylic acid methylamide] |
| < 6.00 | NC(=O)c1cc2c(Oc3ccc(C(=O)N4CCOCC4)cc3)cncc2s1 [4-[4-(Morpholine-4-carbonyl)-phenoxy]-thieno[2,3-c]pyridine-2-carboxylic acid amide] |
| < 6.00 | CNC(=O)c1cc2c(Oc3ccc(C(=N)NO)cc3)cncc2s1 [4-[4-(N-Hydroxycarbamimidoyl)-phenoxy]-thieno[2,3-c]pyridine-2-carboxylic acid methylamide] |
| < 6.00 | NC(=O)c1cc2c(Oc3ccc(COC4CCCCO4)cc3)cncc2s1 (stereo unspecified) [4-[4-(Tetrahydro-pyran-2-yloxymethyl)-phenoxy]-thieno[2,3-c]pyridine-2-carboxylic acid amide] |
| 4.96 | Cc1ccc(Oc2cncc3sc(C(N)=O)cc23)cc1 [4-p-Tolyloxy-thieno[2,3-c]pyridine-2-carboxylic acid amide] |
| < 6.00 | NC(=O)c1cc2c(Oc3ccc(/C=C/C(=O)NCC(O)CO)cc3)cncc2s1 (stereo unspecified) [4-{4-[2-(2,3-Dihydroxy-propylcarbamoyl)-vinyl]-phenoxy}-thieno[2,3-c]pyridine-2-carboxylic acid amide] |
| < 6.00 | CNC(=O)c1cc2c(Oc3ccc(/C=C/C(=O)NCC(O)CO)cc3)cncc2s1 (stereo unspecified) [4-{4-[2-(2,3-Dihydroxy-propylcarbamoyl)-vinyl]-phenoxy}-thieno[2,3-c]pyridine-2-carboxylic acid methylamide] |
| < 6.00 | NC(=O)c1cc2c(Oc3ccc(/C=C/C(=O)NCCN4CCOCC4)cc3)cncc2s1 [4-{4-[2-(2-Morpholin-4-yl-ethylcarbamoyl)-vinyl]-phenoxy}-thieno[2,3-c]pyridine-2-carboxylic acid amide] |
| < 6.00 | CNC(=O)c1cc2c(Oc3ccc(/C=C/C(=O)NCCN4CCOCC4)cc3)cncc2s1 [4-{4-[2-(2-Morpholin-4-yl-ethylcarbamoyl)-vinyl]-phenoxy}-thieno[2,3-c]pyridine-2-carboxylic acid methylamide] |

target: T1, Vascular cell adhesion protein 1; test: In vitro inhibitory potency compared to IL1-beta induced VCAM-1 in human endothelial cells (ELISA assay); method in brief: as §1

| pIC50 | Structure (SMILES) |
| --- | --- |
| 8.15 | NC(=O)c1cc2c(Oc3ccc(Br)cc3)cncc2s1 [4-(4-Bromo-phenoxy)-thieno[2,3-c]pyridine-2-carboxylic acid amide] |
